According to ChEMBL document CHEMBL3227952, “Potential organ- or tumor-imaging agents. 18. Radioiodinated diamines and bisquaternaries” (J Med Chem, 1979):

Experiments:
Settings in all cases: in vivo
Lung [1] = test: Drug uptake in Sprague-Dawley rat lung at 11.7 to 12.3 uCi, iv after 2 hrs by liquid scintillation counting; type: ADME, organism-based
Method in brief: (§1)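 Adult male Sprague-Dawley rats, 200–420 g, fed ad libitum. They got ¹²⁵I-labelled agent in saline (9.0–9.5 µCi/mg), 0.1 mL, by tail vein under ether. Five rats per time point were exsanguinated under ether. Organs were excised, rinsed, blotted and weighed. Duplicate samples were counted in a well-scintillation gamma counter (87% efficiency). Results are % administered dose/g, mean ± SEM.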

Testes [2] = test: Drug uptake in Sprague-Dawley rat testes at 11.7 to 12.3 uCi, iv after 0.5 hrs by liquid scintillation counting; type: ADME, organism-based, Testis
Method in brief: (§2)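 ¹²⁵I-labelled bisquaternary dissolved in saline (26 mg/2.0 mL), 9.0–9.5 μCi/mg, given in 0.1 mL via tail vein under ether to adult male Sprague-Dawley rats (200–420 g). Rats were killed by exsanguination under ether at 0.5 or 2 h. Organs were excised, rinsed, blotted and weighed, and duplicate samples were gamma-counted in a well-scintillation counter (87% efficiency). Results are % administered dose/g, mean ± SEM, five rats.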

Pituitary gland [3] = test: Drug uptake in Sprague-Dawley rat pituitary at 11.7 to 12.3 uCi, iv after 0.5 hrs by liquid scintillation counting; type: ADME, organism-based; method in brief: as §1
[4] = Drug uptake in Sprague-Dawley rat meninges at 11.7 to 12.3 uCi, iv after 2 hrs by liquid scintillation counting; type: ADME, organism-based; method in brief: as §1
[5] = Drug uptake in Sprague-Dawley rat meninges at 11.7 to 12.3 uCi, iv after 0.5 hrs by liquid scintillation counting; type: ADME, organism-based; method in brief: as §1
Brain [6] = test: Drug uptake in Sprague-Dawley rat brain at 11.7 to 12.3 uCi, iv after 0.5 hrs by liquid scintillation counting; type: ADME, organism-based; method in brief: as §1
[7] = Drug uptake in Sprague-Dawley rat ventricle at 11.7 to 12.3 uCi, iv after 0.5 hrs by liquid scintillation counting; type: ADME, organism-based, Cardiac ventricle; method in brief: as §2
[8] = Drug uptake in Sprague-Dawley rat diaphragm at 11.7 to 12.3 uCi, iv after 0.5 hrs by liquid scintillation counting; type: ADME, organism-based; method in brief: as §1
[9] = Drug uptake in Sprague-Dawley rat auricle at 11.7 to 12.3 uCi, iv after 2 hrs by liquid scintillation counting; type: ADME, organism-based; method in brief: as §1
[10] = Drug uptake in Sprague-Dawley rat auricle at 11.7 to 12.3 uCi, iv after 0.5 hrs by liquid scintillation counting; type: ADME, organism-based; method in brief: as §1
[11] = Drug uptake in Sprague-Dawley rat intervertebral disk at 11.7 to 12.3 uCi, iv after 2 hrs by liquid scintillation counting; type: ADME, organism-based; method in brief: as §1
Spleen [12] = test: Drug uptake in Sprague-Dawley rat spleen at 11.7 to 12.3 uCi, iv after 0.5 hrs by liquid scintillation counting; type: ADME, organism-based; method in brief: as §2
Pituitary gland [13] = test: Drug uptake in Sprague-Dawley rat pituitary at 11.7 to 12.3 uCi, iv after 2 hrs by liquid scintillation counting; type: ADME, organism-based; method in brief: as §1
Pancreas [14] = test: Drug uptake in Sprague-Dawley rat pancreas at 11.7 to 12.3 uCi, iv after 0.5 hrs by liquid scintillation counting; type: ADME, organism-based; method in brief: as §1
Adrenal [15] = test: Drug uptake in Sprague-Dawley rat adrenal at 11.7 to 12.3 uCi, iv after 0.5 hrs by liquid scintillation counting; type: ADME, organism-based, Adrenal gland; method in brief: as §1
Lung [16] = test: Drug uptake in Sprague-Dawley rat lung at 11.7 to 12.3 uCi, iv after 0.5 hrs by liquid scintillation counting; type: ADME, organism-based; method in brief: as §1
Thyroid gland [17] = test: Drug uptake in Sprague-Dawley rat thyroid at 11.7 to 12.3 uCi, iv after 0.5 hrs by liquid scintillation counting; type: ADME, organism-based; method in brief: as §2
[18] = Drug uptake in Sprague-Dawley rat bone marrow at 11.7 to 12.3 uCi, iv after 2 hrs by liquid scintillation counting; type: ADME, organism-based; method in brief: as §1
Blood [19] = test: Drug uptake in Sprague-Dawley rat blood at 11.7 to 12.3 uCi, iv after 0.5 hrs by liquid scintillation counting; type: ADME, organism-based; method in brief: as §1
Pancreas [20] = test: Drug uptake in Sprague-Dawley rat pancreas at 11.7 to 12.3 uCi, iv after 2 hrs by liquid scintillation counting; type: ADME, organism-based; method in brief: as §1
Kidney [21] = test: Drug uptake in Sprague-Dawley rat kidney at 11.7 to 12.3 uCi, iv after 0.5 hrs by liquid scintillation counting; type: ADME, organism-based; method in brief: as §1
Duodenum [22] = test: Drug uptake in Sprague-Dawley rat duodenum at 11.7 to 12.3 uCi, iv after 0.5 hrs by liquid scintillation counting; type: ADME, organism-based; method in brief: as §1
[23] = Drug uptake in Sprague-Dawley rat intervertebral disk at 11.7 to 12.3 uCi, iv after 0.5 hrs by liquid scintillation counting; type: ADME, organism-based; method in brief: as §1
Blood [24] = test: Drug uptake in Sprague-Dawley rat blood at 11.7 to 12.3 uCi, iv after 2 hrs by liquid scintillation counting; type: ADME, organism-based; method in brief: as §1
Adrenal [25] = test: Drug uptake in Sprague-Dawley rat adrenal at 11.7 to 12.3 uCi, iv after 2 hrs by liquid scintillation counting; type: ADME, organism-based, Adrenal gland; method in brief: as §1
Liver [26] = test: Drug uptake in Sprague-Dawley rat liver at 11.7 to 12.3 uCi, iv after 0.5 hrs by liquid scintillation counting; type: ADME, organism-based; method in brief: as §1
[27] = Drug uptake in Sprague-Dawley rat trachea at 11.7 to 12.3 uCi, iv after 2 hrs by liquid scintillation counting; type: ADME, organism-based; method in brief: as §2
[28] = Drug uptake in Sprague-Dawley rat ventricle at 11.7 to 12.3 uCi, iv after 2 hrs by liquid scintillation counting; type: ADME, organism-based, Cardiac ventricle; method in brief: as §2
Kidney [29] = test: Drug uptake in Sprague-Dawley rat kidney at 11.7 to 12.3 uCi, iv after 2 hrs by liquid scintillation counting; type: ADME, organism-based; method in brief: as §1
[30] = Drug uptake in Sprague-Dawley rat trachea at 11.7 to 12.3 uCi, iv after 0.5 hrs by liquid scintillation counting; type: ADME, organism-based; method in brief: as §2
[31] = Drug uptake in Sprague-Dawley rat diaphragm at 11.7 to 12.3 uCi, iv after 2 hrs by liquid scintillation counting; type: ADME, organism-based; method in brief: as §1
Brain [32] = test: Drug uptake in Sprague-Dawley rat brain at 11.7 to 12.3 uCi, iv after 2 hrs by liquid scintillation counting; type: ADME, organism-based; method in brief: as §1
Thyroid gland [33] = test: Drug uptake in Sprague-Dawley rat thyroid at 11.7 to 12.3 uCi, iv after 2 hrs by liquid scintillation counting; type: ADME, organism-based; method in brief: as §2
[34] = Drug uptake in Sprague-Dawley rat bone marrow at 11.7 to 12.3 uCi, iv after 0.5 hrs by liquid scintillation counting; type: ADME, organism-based; method in brief: as §1
Spleen [35] = test: Drug uptake in Sprague-Dawley rat spleen at 11.7 to 12.3 uCi, iv after 2 hrs by liquid scintillation counting; type: ADME, organism-based; method in brief: as §2
Liver [36] = test: Drug uptake in Sprague-Dawley rat liver at 11.7 to 12.3 uCi, iv after 2 hrs by liquid scintillation counting; type: ADME, organism-based; method in brief: as §1
Testes [37] = test: Drug uptake in Sprague-Dawley rat testes at 11.7 to 12.3 uCi, iv after 2 hrs by liquid scintillation counting; type: ADME, organism-based, Testis; method in brief: as §2
Duodenum [38] = test: Drug uptake in Sprague-Dawley rat duodenum at 11.7 to 12.3 uCi, iv after 2 hrs by liquid scintillation counting; type: ADME, organism-based; method in brief: as §1

C[N+](C)(C)Cc1ccc(C[N+](C)(C)C)c([125I])c1.[I-].[I-]
Drug uptake (Lung [1]): 0.087 % ID/g
Drug uptake (Testes [2]): 0.076 % ID/g
Drug uptake (Pituitary gland [3]): 0.118 % ID/g
Drug uptake [4]: 0.658 % ID/g
Drug uptake [5]: 0.467 % ID/g
Drug uptake (Brain [6]): 0.044 % ID/g
Drug uptake [7]: 0.121 % ID/g
Drug uptake [8]: 0.08 % ID/g
Drug uptake [9]: 0.108 % ID/g
Drug uptake [10]: 0.203 % ID/g
Drug uptake [11]: 0.087 % ID/g
Drug uptake (Spleen [12]): 0.137 % ID/g
Drug uptake (Pituitary gland [13]): 0.082 % ID/g
Drug uptake (Pancreas [14]): 0.075 % ID/g
Drug uptake (Adrenal [15]): 0.094 % ID/g
Drug uptake (Lung [16]): 0.257 % ID/g
Drug uptake (Thyroid gland [17]): 0.095 % ID/g
Drug uptake [18]: 0.078 % ID/g
Drug uptake (Blood [19]): 0.277 % ID/g
Drug uptake (Pancreas [20]): 0.03 % ID/g
Drug uptake (Kidney [21]): 3.305 % ID/g
Drug uptake (Duodenum [22]): 0.085 % ID/g
Drug uptake [23]: 0.607 % ID/g
Drug uptake (Blood [24]): 0.015 % ID/g
Drug uptake (Adrenal [25]): 0.043 % ID/g
Drug uptake (Liver [26]): 0.129 % ID/g
Drug uptake [27]: 0.089 % ID/g
Drug uptake [28]: 0.018 % ID/g
Drug uptake (Kidney [29]): 1.834 % ID/g
Drug uptake [30]: 0.798 % ID/g
Drug uptake [31]: 0.022 % ID/g
Drug uptake (Brain [32]): 0.038 % ID/g
Drug uptake (Thyroid gland [33]): 0.06 % ID/g
Drug uptake [34]: 0.132 % ID/g
Drug uptake (Spleen [35]): 0.094 % ID/g
Drug uptake (Liver [36]): 0.085 % ID/g
Drug uptake (Testes [37]): 0.034 % ID/g
Drug uptake (Duodenum [38]): 0.033 % ID/g
